One block for each compound: values may come before it. The source made the active and inactive calls. No cut-off for these calls is given here.
Tests used:
[1] = molecular target: Histone acetyltransferase GCN5 (Saccharomyces cerevisiae S288c) (UniProt Q03330); test: Inhibition of Saccharomyces cerevisiae GCN5 at 0.6 mM
Method in brief: (§1)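 Yeast strains (wild-type MK839, F221A and E173H GCN5 catalytic mutants, spt20∆) grown at 28 °C with 0.6 mM compound; ten-fold serial dilutions of liquid culture spotted on solid medium. Growth estimated by optical density as arbitrary units.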

[2] = system: Saccharomyces cerevisiae; test: Inhibition of growth of Saccharomyces cerevisiae F221A mutant at 0.6 mM; type: functional, organism-based; method in brief: as §1
[3] = system: Saccharomyces cerevisiae; test: Inhibition of growth of Saccharomyces cerevisiae E173H mutant at 0.6 mM; type: functional, organism-based; method in brief: as §1
[4] = system: Saccharomyces cerevisiae; test: Inhibition of growth of wild type Saccharomyces cerevisiae MK839 mutant at 0.6 mM; type: functional, organism-based; method in brief: as §1
[5] = system: Saccharomyces cerevisiae; test: Inhibition of growth of Saccharomyces cerevisiae spt20delta mutant at 0.6 mM; type: functional, organism-based; method in brief: as §1
[6] = molecular target: Histone acetyltransferase GCN5 (Saccharomyces cerevisiae S288c) (UniProt Q03330); test: Inhibition of GCN5-dependent HIS3-LacZ reporter gene transcription measured as level of beta-galactosidase activity in Saccharomyces cerevisiae; type: functional
Method in brief: (§2)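 Yeast reporter strains: HIS3-LacZ (yPO14) grown 16 h in SD at 28 °C and then 4 h with 25 mM 3-aminotriazole; GAL10-CYC1-LacZ (yPO1569) grown 16 h in SD, washed, then 4 h in galactose SG medium. Compounds at 0.6 mM. β-Gal activity read in glass-bead extracts normalized to Bradford protein; 1 unit = 1 µmol o-nitrophenol/min.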

[7] = molecular target: Histone acetyltransferase GCN5 (Saccharomyces cerevisiae S288c) (UniProt Q03330); test: Inhibition of GCN5-dependent HIS3-LacZ reporter gene transcription measured as level of beta-galactosidase activity in Saccharomyces cerevisiae in presence of 3-aminotriazole; type: functional
[8] = system: Saccharomyces cerevisiae; test: Inhibition of GCN5-independent GAL10-CYC1-LacZ reporter gene transcription measured as level of beta-galactosidase activity in Saccharomyces cerevisiae; type: functional, organism-based; method in brief: as §2
[9] = system: Saccharomyces cerevisiae; test: Inhibition of GCN5-independent GAL10-CYC1-LacZ reporter gene transcription measured as level of beta-galactosidase activity in Saccharomyces cerevisiae under galactose induction
[10] = system: U-937; test: Inhibition of HAT in human U937 cells at 50 uM; type: functional; design: scale not given: the % may be the effect or the level left
Method in brief: (§3)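 Indirect ELISA for acetylated histone H3 using 10 µg U937 nuclear extract per well as HAT source; 90 min incubation with compound (25, 50 or 500 µM) or DMSO control. Acetylated H3 peptide standard curve; expressed as % inhibition relative to untreated extract (100%).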

[11] = system: U-937; test: Inhibition of HAT in human U937 cells at 25 uM; type: functional; design: scale not given: the % may be the effect or the level left; method in brief: as §3
[12] = system: U-937; test: Inhibition of H3 histone acetylation in human U937 cells at 100 uM; type: functional, cell-based
Method in brief: (§4)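 SAHA 5 µM pretreatment of U937 cells for 2 h, then wash and 4 h with vehicle or 100 µM compound. Acetyl-H3 and acetyl-α-tubulin detected by Western blot (50 µg total protein for tubulin, total ERKs as loading control).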

[13] = system: U-937; test: Inhibition of alpha-tubulin acetylation in human U937 cells at 100 uM; type: functional, cell-based; method in brief: as §4
[14] = system: Saccharomyces cerevisiae; test: Inhibition of Saccharomyces cerevisiae growth at 0.6 mM; type: functional, organism-based; method in brief: as §1
[15] = system: Saccharomyces cerevisiae; test: Inhibition of Saccharomyces cerevisiae H3 histone acetylation at 0.6 mM; type: functional, organism-based
Method in brief: (§5)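 Wild-type S. cerevisiae grown 16 h in YPD at 28 °C with 0.6, 1 or 1.5 mM compound; gcn5∆ strain run in parallel. Alkaline protein extraction, 15% SDS-PAGE, Western blot with anti-acetyl-H3 and anti-H3 antibodies, ECL detection.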

[16] = system: Saccharomyces cerevisiae; test: Inhibition of Saccharomyces cerevisiae H3 histone acetylation at 1 mM; type: functional, organism-based; method in brief: as §5
[17] = system: U-937; test: Cell cycle arrest at G1 phase in human U937 cells at 1 mM after 24 hrs; type: functional, cell-based
Method in brief: (§6)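 U937 cells in RPMI with 10% FBS and antibiotics, held at 200 000 cells/mL, treated 24 h at 1 mM (DMSO stock). Cell cycle: 2.5 × 10^5 cells in hypotonic buffer with propidium iodide and RNase A, 30 min dark, flow cytometry; three experiments. Apoptosis: Annexin V/propidium iodide double staining by FACS.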

[18] = system: U-937; test: Induction of apoptosis in human U937 cells at 1 mM after 24 hrs; type: functional; method in brief: as §6
[19] = system: U-937; test: Effect on granulocytic differentiation in human U937 cells measured as CD11c expression level at 1 mM after 30 hrs; type: functional
Method in brief: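 U937 cells (RPMI, 10% FBS, 200 000 cells/mL) exposed 30 h to 1 mM. Stained with PE-conjugated CD11c, 30 min at 4 °C in the dark; PE mouse IgG1 as staining control; propidium iodide 0.25 µg/mL added and PI-positive cells excluded. Reported as percent CD11c-positive cells by FACS.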

[20] = system: U-937; test: Inhibition of HAT in human U937 cells at 500 uM; type: functional; design: scale not given: the % may be the effect or the level left; method in brief: as §3
[21] = system: U-937; test: Inhibition of H3 histone acetylation in human U937 cells at 2.5 mM; type: functional, cell-based
Method in brief: (§7)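 U937 cells pretreated 2 h with 5 µM SAHA, washed, then incubated 4 h with vehicle or compound at 2.5 mM. Western blot for acetylated histone H3 and acetylated α-tubulin (50 µg protein on 10% gels, normalized to total ERKs).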

[22] = system: U-937; test: Inhibition of alpha-tubulin acetylation in human U937 cells at 2.5 mM; type: functional, cell-based; method in brief: as §7
[23] = system: Saccharomyces cerevisiae; test: Inhibition of Saccharomyces cerevisiae H3 histone acetylation at 1.5 mM; type: functional, organism-based; method in brief: as §5

Histone acetyltransferase GCN5 (Saccharomyces cerevisiae S288c), sequence (Q03330 whole entry): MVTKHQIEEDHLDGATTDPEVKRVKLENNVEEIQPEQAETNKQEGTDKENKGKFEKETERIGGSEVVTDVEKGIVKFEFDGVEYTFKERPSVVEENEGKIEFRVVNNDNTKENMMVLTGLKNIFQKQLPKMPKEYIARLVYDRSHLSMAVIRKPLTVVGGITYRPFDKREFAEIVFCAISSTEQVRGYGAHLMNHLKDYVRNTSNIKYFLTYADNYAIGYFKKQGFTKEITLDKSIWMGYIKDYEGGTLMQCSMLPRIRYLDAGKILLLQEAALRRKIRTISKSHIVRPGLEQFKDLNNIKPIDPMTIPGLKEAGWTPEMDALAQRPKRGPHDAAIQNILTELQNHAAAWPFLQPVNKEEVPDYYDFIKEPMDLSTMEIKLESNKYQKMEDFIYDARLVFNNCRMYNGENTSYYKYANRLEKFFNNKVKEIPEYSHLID

Activity [1]: inactive
Structure (SMILES): O=C(O)c1cnc2ccccc2c1

Activity [1]: inactive | Activity [6]: inactive | Activity [7]: inactive | Activity [8]: inactive | Activity [9]: inactive
Structure (SMILES): CCOC(=O)c1cccnc1C
Activity [2]: inactive | Activity [3]: inactive | Activity [4]: inactive | Activity [5]: inactive

Structure (SMILES): CCCCCc1nc2ccccc2c(O)c1C(=O)O
Activity [10]: 30% | Activity [11]: 24% | Activity [12]: Active | Activity [13]: Active

Activity [1]: inactive
Structure (SMILES): CCOC(=O)c1ccc2ccccc2c1

Structure (SMILES): C=CC/C=C\C/C=C\CCCCCCCc1cccc(O)c1C(=O)O [ANACARDIC ACID]
Activity [10]: 15%

Activity [1]: inactive
Structure (SMILES): Cc1ccc2ccccc2n1

Activity [1]: inactive
Structure (SMILES): NC(=O)c1cnc2ccccc2c1

Activity [1]: inactive
Structure (SMILES): CCOC(=O)c1c(C)nc2ccccc2c1O

Structure (SMILES): COc1cc(/C=C/C(=O)CC(=O)/C=C/c2ccc(O)c(OC)c2)ccc1O [CURCUMIN]
Activity [10]: 17.5%

Structure (SMILES): C=C1C(=O)O[C@H](CCC)[C@H]1C(=O)O
Activity [10]: 44%

Activity [6]: Active | Activity [7]: Active | Activity [8]: inactive | Activity [9]: inactive
Structure (SMILES): CCOC(=O)c1cc2ccccc2nc1C
Activity [14]: Active | Activity [15]: Active | Activity [16]: Active | Activity [17]: Active | Activity [18]: 27% | Activity [19]: 8.8% | Activity [20]: 32% | Activity [21]: Active | Activity [22]: Active

Activity [1]: Active | Activity [6]: Active | Activity [7]: Active | Activity [9]: Active
Structure (SMILES): CCOC(=O)c1cnc2ccccc2c1
Activity [14]: Active | Activity [23]: Active | Activity [19]: 14% | Activity [20]: 25% | Activity [22]: Active

— ChEMBL document CHEMBL1137341, “Small-molecule inhibitors of histone acetyltransferase activity: identification and biological properties” (2006)
